Data: PMC4461448 (Analytical biochemistry, 2015)
Where a SMILES comes first, the peptide text is derived from it. [ ]: non-standard residue; d: D form. Phe(4-CN) = N#Cc1ccc(C[C@H](N)C(=O)O)cc1

Assay: pH titration via PheCN fluorescence to determine N-terminal pKa
Format: physicochemical
Conditions: 20 μM peptide, pH 2-12, 25 °C, excitation 275 nm
How it was run: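 Peptides were HPLC-purified and mass-verified, and concentration was set optically from absorbance at 280 nm (ε 850 M−1 cm−1). Each pH was made by mixing peptide stocks in 25 mM H3PO4 and 25 mM NaOH, then read on a pH meter. Spectra were taken in a 1 cm cuvette at 1 nm resolution, 1 s/nm, with buffer background subtracted. Peak intensity was fitted to a two-state equation with linear acidic and basic baselines to give pKa (±0.1).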

pH dependence of PheCN fluorescence intensity (acid-base titration transition) | Compound
does not show such a transition | CC(=O)NCC(=O)N[C@@H](Cc1ccc(C#N)cc1)C(=O)NCC(N)=O [*GFCNG] (Ac-Gly-[Phe(4-CN)]-Gly-NH2)

Assay: not given
Conditions: melittin, Gly residue at the N-terminus; cited from earlier work

Compound | N-terminal pKa of the amino group
melittin | 7.85

Assay: not given
Conditions: value belongs to the α-helical peptide, not the tripeptide; cited from earlier work

Compound | N-terminal pKa value (pKaH) of an α-helical peptide with X at the N-terminus
C[C@H](N)C(=O)N[C@@H](Cc1ccc(C#N)cc1)C(=O)NCC(N)=O [A, reference compound] (H-Ala-[Phe(4-CN)]-Gly-NH2) | 8.35
N#Cc1ccc(C[C@H](NC(=O)[C@@H](N)CC(=O)O)C(=O)NCC(N)=O)cc1 [D] (H-Asp-[Phe(4-CN)]-Gly-NH2) | 8.25
N#Cc1ccc(C[C@H](NC(=O)CN)C(=O)NCC(N)=O)cc1 [G, reference compound] (H-Gly-[Phe(4-CN)]-Gly-NH2) | 8.51
N#Cc1ccc(C[C@H](NC(=O)[C@@H](N)CCCCN)C(=O)NCC(N)=O)cc1 [K] (H-Lys-[Phe(4-CN)]-Gly-NH2) | 8.12
CSCC[C@H](N)C(=O)N[C@@H](Cc1ccc(C#N)cc1)C(=O)NCC(N)=O [M, reference compound] (H-Met-[Phe(4-CN)]-Gly-NH2) | 7.83
N#Cc1ccc(C[C@H](NC(=O)[C@@H](N)CC(N)=O)C(=O)NCC(N)=O)cc1 [N] (H-Asn-[Phe(4-CN)]-Gly-NH2) | 7.07
N#Cc1ccc(C[C@H](NC(=O)[C@@H]2CCCN2)C(=O)NCC(N)=O)cc1 [P] (H-Pro-[Phe(4-CN)]-Gly-NH2) | 8.85
N#Cc1ccc(C[C@H](NC(=O)[C@@H](N)CO)C(=O)NCC(N)=O)cc1 [S] (H-Ser-[Phe(4-CN)]-Gly-NH2) | 7.63
CC(C)[C@H](N)C(=O)N[C@@H](Cc1ccc(C#N)cc1)C(=O)NCC(N)=O [V] (H-Val-[Phe(4-CN)]-Gly-NH2) | 8.14
